ChEMBL document CHEMBL1687827, “Profiling the Aspergillus fumigatus proteome in response to caspofungin” (2011)
Calls of active or inactive are those of the source. The calls are words filed in the database; no cut-off is given here.

Tests used:
Aspergillus fumigatus [1] = experiment: Induction of change in 60s ribosomal protein yl6 protein level in iTRAQ114 labelled secreted fraction of drug-susceptible Aspergillus fumigatus KU80 delta-akuB at 0.12 ug/ml after 24 hrs in YPD medium by MS (MS/MS) analysis relative to control; assay type: functional
Summary of the method: (§1)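 Conidia at 1 × 10⁵/ml grown shaking at 37°C in YPD with or without 0.12 μg/ml caspofungin; mycelia filtered at 24 or 48 h. Secreted fraction taken from the filtrate; cell wall/plasma membrane pellet recovered after French-press lysis and a 5,000 × g spin. Proteins trypsin-digested and iTRAQ-labelled, drug vs no-drug channels at each time, then 2D LC-MS/MS. Protein ratio is the median of ratios from uniquely assigned peptides after median normalization.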

Aspergillus fumigatus [2] = experiment: Induction of change in ribosomal protein L14 protein level in iTRAQ114 labelled secreted fraction of drug-susceptible Aspergillus fumigatus KU80 delta-akuB at 0.12 ug/ml after 24 hrs in YPD medium by MS (MS/MS) analysis relative to control; assay type: functional
Summary of the method: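 Conidia (1 × 10⁵/ml) grown in YPD, 37°C, 225 rpm, ± 0.12 μg/ml caspofungin; filtrate taken as secreted fraction, French-press lysate 5,000 × g pellet as cell wall/plasma membrane. Trypsin digests 8-plex iTRAQ-labelled (drug-free channels as references), pooled, 2D-chromatography, MS/MS. Median-normalized; protein ratio = median of unique-peptide ratios, log2 normalized.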

Aspergillus fumigatus [3] = experiment: Induction of change in 60S acidic ribosomal protein P2 gene expression in drug-susceptible Aspergillus fumigatus KU80 delta-akuB at 0.12 ug/ml after 24 hrs in YPD medium by microarray analysis relative to control; assay type: functional
Summary of the method: (§2)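 Mycelia grown in YPD ± 0.12 μg/ml caspofungin (1 × 10⁵ conidia/ml, 37°C, shaking) and harvested at 24 or 48 h. Total RNA extracted, DNase-treated and quality-checked; 2 μg labelled per TIGR SOP M007 and hybridized to whole-genome arrays. Three independent experiments with dye flip (6 replicates); drug vs untreated fold change.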

Aspergillus fumigatus [4] = experiment: Induction of change in conserved hypothetical gene locus AFUA_5G03010 expression in drug-susceptible Aspergillus fumigatus KU80 delta-akuB at 0.12 ug/ml after 24 hrs in YPD medium by microarray analysis relative to control; assay type: functional; summary of the method: as §2
Aspergillus fumigatus [5] = experiment: Induction of change in IgE-binding protein level in iTRAQ-116 labelled secreted fraction of drug-susceptible Aspergillus fumigatus KU80 delta-akuB at 0.12 ug/ml after 48 hrs in YPD medium by MS (MS/MS) analysis relative to control; assay type: functional; summary of the method: as §1
Aspergillus fumigatus [6] = experiment: Induction of change in extracellular thaumatin domain protein, putative gene expression in drug-susceptible Aspergillus fumigatus KU80 delta-akuB at 0.12 ug/ml after 48 hrs in YPD medium by microarray analysis relative to control; assay type: functional; summary of the method: as §2
Aspergillus fumigatus [7] = experiment: Induction of change in C2H2 transcription factor (Rpn4), putative gene expression in drug-susceptible Aspergillus fumigatus KU80 delta-akuB at 0.12 ug/ml after 48 hrs in YPD medium by microarray analysis relative to control; assay type: functional; summary of the method: as §2
Aspergillus fumigatus [8] = experiment: Induction of change in cytosolic small ribosomal subunit S4, putative gene expression in drug-susceptible Aspergillus fumigatus KU80 delta-akuB at 0.12 ug/ml after 24 hrs in YPD medium by microarray analysis relative to control; assay type: functional; summary of the method: as §2
Aspergillus fumigatus [9] = experiment: Induction of change in cytochrome c protein level in iTRAQ114 labelled secreted fraction of drug-resistant Aspergillus fumigatus EMFR-S678P at 0.12 ug/ml after 24 hrs in YPD medium by MS (MS/MS) analysis relative to control; assay type: functional
Summary of the method: (§3)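 Conidia at 1 × 10⁵/ml were grown at 37°C, shaking at 225 rpm, in YPD with or without 0.12 μg/ml caspofungin for 24 or 48 h. The culture filtrate was kept as the secreted fraction. Mycelia were lysed by French press in HEPES/glycerol/EDTA/PMSF/DTT buffer, and the 5,000 × g pellet was washed to give CW/PM. Proteins were reduced, alkylated and trypsin-digested at 37°C overnight, then iTRAQ-labelled and run by 2D LC-MS/MS. Ratios are the median of unique-peptide ratios, median-normalized, versus the no-drug control.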

Aspergillus fumigatus [10] = experiment: Induction of change in ThiJ/PfpI family protein level in iTRAQ-118 labelled cell wall fraction of drug-resistant Aspergillus fumigatus EMFR-S678P at 0.12 ug/ml after 24 hrs in YPD medium by MS (MS/MS) analysis relative to control; assay type: functional; summary of the method: as §3
Aspergillus fumigatus [11] = experiment: Induction of change in phosphoglycerate kinase PgkA, putative protein level in iTRAQ-118 labelled cell wall fraction of drug-resistant Aspergillus fumigatus EMFR-S678P at 0.12 ug/ml after 24 hrs in YPD medium by MS (MS/MS) analysis relative to control; assay type: functional; summary of the method: as §3
Aspergillus fumigatus [12] = experiment: Induction of change in transcriptional repressor TupA/RocA, putative protein level in iTRAQ-118 labelled cell wall fraction of drug-resistant Aspergillus fumigatus EMFR-S678P at 0.12 ug/ml after 24 hrs in YPD medium by MS (MS/MS) analysis relative to control; assay type: functional; summary of the method: as §3
Aspergillus fumigatus [13] = experiment: Induction of change in 37S ribosomal protein S24 protein level in iTRAQ-118 labelled cell wall fraction of drug-resistant Aspergillus fumigatus EMFR-S678P at 0.12 ug/ml after 24 hrs in YPD medium by MS (MS/MS) analysis relative to control; assay type: functional, organism-based; summary of the method: as §3
Aspergillus fumigatus [14] = experiment: Induction of change in 60S ribosomal protein L10 protein level in iTRAQ-118 labelled cell wall fraction of drug-resistant Aspergillus fumigatus EMFR-S678P at 0.12 ug/ml after 24 hrs in YPD medium by MS (MS/MS) analysis relative to control; assay type: functional, organism-based; summary of the method: as §3
Aspergillus fumigatus [15] = experiment: Induction of change in 60S ribosomal protein L27e protein level in iTRAQ-118 labelled cell wall fraction of drug-resistant Aspergillus fumigatus EMFR-S678P at 0.12 ug/ml after 24 hrs in YPD medium by MS (MS/MS) analysis relative to control; assay type: functional; summary of the method: as §3
Aspergillus fumigatus [16] = experiment: Induction of change in nascent polypeptide-associated complex (NAC) subunit, putative protein level in iTRAQ-116 labelled secreted fraction of drug-resistant Aspergillus fumigatus EMFR-S678P at 0.12 ug/ml after 48 hrs in YPD medium by MS (MS/MS) analysis relative to control; assay type: functional, organism-based; summary of the method: as §3
Aspergillus fumigatus [17] = experiment: Induction of change in nuclear transport factor NTF-2, putative protein level in iTRAQ-116 labelled secreted fraction of drug-resistant Aspergillus fumigatus EMFR-S678P at 0.12 ug/ml after 48 hrs in YPD medium by MS (MS/MS) analysis relative to control; assay type: functional; summary of the method: as §3
Aspergillus fumigatus [18] = experiment: Induction of change in ATP citrate lyase, subunit 1, putative protein level in iTRAQ114 labelled secreted fraction of drug-susceptible Aspergillus fumigatus KU80 delta-akuB at 0.12 ug/ml after 24 hrs in YPD medium by MS (MS/MS) analysis relative to control; assay type: functional; summary of the method: as §1
Aspergillus fumigatus [19] = experiment: Induction of change in 60S ribosomal protein L10 protein level in iTRAQ-118 labelled cell wall fraction of drug-susceptible Aspergillus fumigatus KU80 delta-akuB at 0.12 ug/ml after 24 hrs in YPD medium by MS (MS/MS) analysis relative to control; assay type: functional; summary of the method: as §1

SMILES: CC[C@H](C)C[C@H](C)CCCCCCCCC(=O)N[C@H]1C[C@@H](O)[C@@H](NCCN)NC(=O)[C@@H]2[C@@H](O)CCN2C(=O)[C@H]([C@H](O)CCN)NC(=O)[C@H]([C@H](O)[C@@H](O)c2ccc(O)cc2)NC(=O)[C@@H]2C[C@@H](O)CN2C(=O)[C@H]([C@@H](C)O)NC1=O [CASPOFUNGIN]
- fold change (FC) (Aspergillus fumigatus [1]): 1.1
- fold change (FC) (Aspergillus fumigatus [2]): -1.1
- fold change (FC) (Aspergillus fumigatus [3]): 4.3
- fold change (FC) (Aspergillus fumigatus [4]): 5.6
- fold change (FC) (Aspergillus fumigatus [5]): -1
- fold change (FC) (Aspergillus fumigatus [6]): -11.2
- fold change (FC) (Aspergillus fumigatus [7]): -2.4
- fold change (FC) (Aspergillus fumigatus [8]): 3.8
- fold change (FC) (Aspergillus fumigatus [9]): -1.07
- fold change (FC) (Aspergillus fumigatus [10]): 1.23
- fold change (FC) (Aspergillus fumigatus [11]): -1.15
- fold change (FC) (Aspergillus fumigatus [12]): 1.32
- Activity (Aspergillus fumigatus [13]): inactive
- Activity (Aspergillus fumigatus [14]): inactive
- fold change (FC) (Aspergillus fumigatus [15]): -1.15
- Activity (Aspergillus fumigatus [16]): inactive
- fold change (FC) (Aspergillus fumigatus [17]): 1.07
- fold change (FC) (Aspergillus fumigatus [18]): 3.2
- fold change (FC) (Aspergillus fumigatus [19]): 2.3
